# Laboratory results as given in ChEMBL document CHEMBL4673212, “Investigation of synergistic antimicrobial effects of the drug combinations of meropenem and 1,2-benzisoselenazol-3(2H)-one derivatives on carbapenem-resistant Enterobacteriaceae producing NDM-1” (Eur J Med Chem, 2018).
# Experiments:
# [1] = tested on: Escherichia coli; test: Synergistic antibacterial activity against Escherichia coli TG1 transformed with IncX3 plasmid expressing blaNDM-1 assessed as ratio of negative logarithm of fractional inhibitory concentration index to non-hydrogen atom in presence of meropenem incubated for overnight by CLSI protocol based assay; format: functional; details: time 12 hrs
# Outline: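 In E. coli TG1 carrying the IncX3 blaNDM-1 plasmid, the FIC index was taken from overnight CLSI-based MICs of compound, meropenem and their 1:1 mass mixture, read by eye. Synergistic efficiency = −ln(FIC index) divided by the number of non-hydrogen atoms. At least triplicate assays.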
# [2] = tested on: Escherichia coli; test: Potentiation of meropenem-induced antibacterial activity against Escherichia coli TG1 transformed with IncX3 plasmid expressing blaNDM-1 assessed as bacterial growth inhibition by measuring meropenem MIC incubated for overnight by CLSI protocol based assay; format: functional; details: time 12 hrs
# [3] = Growth inhibition of Escherichia coli TG1 transformed with IncX3 plasmid expressing blaNDM-1 incubated for overnight by CLSI protocol based assay; details: 12 h
# [4] = tested on: Escherichia coli; test: Synergistic antibacterial activity against Escherichia coli TG1 transformed with IncX3 plasmid expressing blaNDM-1 assessed as fractional inhibitory concentration index in presence of meropenem incubated for overnight by CLSI protocol based assay; format: functional; details: time 12 hrs
# Outline: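 FIC index from MICs of compound alone, meropenem alone, and the 1:1 (mass) compound–meropenem combination, read by eye after overnight incubation in a CLSI-based assay. FIC index = MICcombo/MICcpd + MICcombo/MICMem. FIC index ≤0.5 counted as synergy. At least triplicate assays. Clinical NDM-1 isolates for 17-39; E. coli TG1 carrying the IncX3 blaNDM-1 plasmid for 15.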
# [5] = Inhibition of bacterial VIM-1; set-up: species or system Bacteria
# [6] = Inhibition of recombinant bacterial NDM-1 by fluorogenic assay; set-up: species or system Bacteria
# [7] = Competitive inhibition of recombinant bacterial His6-tagged TEV protease site linked NDM-1 (32 to […] residues) expressed in Escherichia coli BL21 (DE3); set-up: species or system Bacteria
# [8] = Covalent inhibition of bacterial NDM-1; set-up: species or system Bacteria
SMILES,Ratio [1],MIC [2] [µg/mL],MIC [3],fractional inhibitory concentration index (FICI) [4],IC50 [5] [µM],IC50 [6] [µM],IC50 [7] [µM],Ki [8] [µM]
Cc1ccc(C(=O)NCCn2[se]c3ccccc3c2=O)cc1,0.076,8,>= 128 ug ml-1,0.188,–,–,–,–
O=C(NCCn1[se]c2ccccc2c1=O)OCc1ccccc1,0.043,16,>= 128 ug ml-1,0.375,–,–,–,–
O=c1c2ccccc2[se]n1CCCn1ccnc1,0.054,16,>= 128 ug ml-1,0.375,–,–,–,–
O=C(NCCn1[se]c2ccccc2c1=O)c1ccc(F)cc1F,0.013,32,>= 128 ug ml-1,0.75,–,–,–,–
O=c1c2ccccc2[se]n1CCC1CCOCC1,0.084,8,>= 128 ug ml-1,0.188,–,–,–,–
CN(C)CCn1[se]c2ccccc2c1=O,0.065,16,>= 128 ug ml-1,0.375,–,–,–,–
CC(C)(C)CC(=O)NCCn1[se]c2ccccc2c1=O,0.084,8,>= 128 ug ml-1,0.188,–,–,–,–
Cl.NCCCn1[se]c2ccccc2c1=O,0.091,2,8 µg/mL,0.281,–,–,–,–
O=C(O)[C@@H]1SC[C@H]2CS[C@H](CS)N21,–,–,–,–,23,–,–,–
CCCC[n+]1ccn(CCCn2[se]c3ccccc3c2=O)c1,0.076,8,>= 128 ug ml-1,0.188,–,–,–,–
CCN1CCC[C@@H]1Cn1[se]c2ccccc2c1=O,0.039,16,64 µg/mL,0.5,–,–,–,–
COP(=O)(NCCn1[se]c2ccccc2c1=O)OC,0.084,8,>= 128 ug ml-1,0.188,–,–,–,–
O=C(O)c1ccc(-n2[se]c3ccccc3c2=O)cc1,0.109,4,64 µg/mL,0.125,–,–,–,–
O=c1c2ccccc2[se]n1C1CCCCC1,0.087,8,64 µg/mL,0.25,–,–,–,–
CCN(CC)CCn1[se]c2ccccc2c1=O,0.041,16,64 µg/mL,0.5,–,–,–,–
O=c1c2ccccc2[se]n1-c1ccc(CO)cc1,0.054,16,>= 128 ug ml-1,0.375,–,–,–,–
O=C1CC[Se]N1c1ccccc1,0.024,32,>= 128 ug ml-1,0.75,–,–,–,–
O=C(O)c1cccc(-n2[se]c3ccccc3c2=O)c1,0.052,8,32 µg/mL,0.375,–,–,–,–
CC1CN(CCn2[se]c3ccccc3c2=O)CC(C)O1 (stereo not given),0.049,16,>= 128 ug ml-1,0.375,–,–,–,–
CC(C)(OC(=O)NCCCn1[se]c2ccccc2c1=O)C(F)(F)F,0.07,8,>= 128 ug ml-1,0.188,–,–,–,–
COc1ccc(Cn2[se]c3ccccc3c2=O)cc1,0.088,8,>= 128 ug ml-1,0.188,–,–,–,–
O=c1c2ccccc2[se]n1Cc1ccccc1,0.058,8,32 µg/mL,0.375,–,–,–,–
NCCNCc1ccc(C(=O)N[C@H]2Cc3cccc(C(=O)O)c3O[B-]2(O)O)cc1,–,–,–,–,–,0.004,–,–
O=C(O)[C@H]1CCCCN1C(=O)C(CS)Cc1ccccc1 (mixture of isomers),–,–,–,–,–,–,0.7,–
C#CCn1[se]c2ccccc2c1=O,0.107,8,64 µg/mL,0.25,–,–,–,–

SMILES,Ratio [1],MIC [2] [µg/mL],MIC [3],fractional inhibitory concentration index (FICI) [4],IC50 [5] [µM],IC50 [6] [µM],IC50 [7] [µM],Ki [8] [µM]
COc1ccc(-n2[se]c3ccccc3c2=O)cc1Cl,0.015,32,>= 128 ug ml-1,0.75,–,–,–,–
C[C@@H](O)[C@H]1C(=O)N2C(C(=O)O)=C(S[C@@H]3CN[C@H](C(=O)N(C)C)C3)[C@H](C)[C@H]12 [MEROPENEM],–,–,64 µg/mL,–,–,–,–,–
CC(C)(CC(=O)NCCn1[se]c2ccccc2c1=O)C(F)(F)F,0.073,8,>= 128 ug ml-1,0.188,–,–,–,–
Cl.NCCn1[se]c2ccccc2c1=O,-0.005,4,4 µg/mL,1.063,–,–,–,–
O=c1c2ccccc2[se]n1CCN1CCOCC1,0.039,16,64 µg/mL,0.5,–,–,–,–
O=C1N[Se]c2ccccc2C(=O)N1,0.107,8,64 µg/mL,0.25,–,–,–,–
O=c1c2ccccc2[se]n1Cc1cccc(-c2ccccc2)c1,0.043,16,>= 128 ug ml-1,0.375,–,–,–,–
C[C@H](C(=O)N[C@H](C)C(=O)O)n1[se]c2ccccc2c1=O,0.049,16,>= 128 ug ml-1,0.375,–,–,–,–
O=C(O)Cn1[se]c2ccccc2c1=O,0.091,2,8 µg/mL,0.281,–,–,–,–
O=c1c2ccccc2[se]n1-c1ccc(Cl)cc1,0.139,4,>= 128 ug ml-1,0.094,–,–,–,–
CC(C)c1ccc(-n2[se]c3ccccc3c2=O)cc1,0.052,16,>= 128 ug ml-1,0.375,–,–,–,–
N[C@@H](C(=O)N[C@@H]1C(=O)N2C(C(=O)O)=C(Cl)CS[C@H]12)c1ccccc1 [CEFACLOR ANHYDROUS],–,–,–,–,–,–,–,2300
O=C(NCCn1[se]c2ccccc2c1=O)c1cccs1,0.084,8,>= 128 ug ml-1,0.188,–,–,–,–
CC(C)(C)OC(=O)NCCCn1[se]c2ccccc2c1=O,0.08,8,>= 128 ug ml-1,0.188,–,–,–,–
O=c1c2ccccc2[se]n1Cc1cccc(N2CCCCC2)c1,0.043,16,>= 128 ug ml-1,0.375,–,–,–,–
O=c1c2ccccc2[se]n1CCO,0.022,16,32 µg/mL,0.75,–,–,–,–
COc1cccc(C(=O)n2[se]c3ccccc3c2=O)c1,0.084,8,>= 128 ug ml-1,0.188,–,–,–,–
O=c1c2ccccc2[se]n1S(=O)(=O)c1ccc(Cl)cc1,0.049,16,>= 128 ug ml-1,0.375,–,–,–,–
COc1ccc(-n2[se]c3ccccc3c2=O)cc1,0.054,16,>= 128 ug ml-1,0.375,–,–,–,–
O=C(NCCn1[se]c2ccccc2c1=O)c1ccccc1,0.047,16,>= 128 ug ml-1,0.375,–,–,–,–
CCN(CC)CCCC(C)n1[se]c2ccccc2c1=O (stereo not given),0.084,8,>= 128 ug ml-1,0.188,–,–,–,–
O=c1c2ccccc2[se]n1CCNCc1ccccc1,0.084,8,>= 128 ug ml-1,0.188,–,–,–,–
O=c1c2ccccc2[se]n1-c1ccncc1,0.018,32,>= 128 ug ml-1,0.75,–,–,–,–
O=c1c2ccccc2[se]n1CCN1CCCCC1,0.054,16,>= 128 ug ml-1,0.375,–,–,–,–
CCN1CCC[C@H]1Cn1[se]c2ccccc2c1=O,0.039,16,64 µg/mL,0.5,–,–,–,–
